In ChEMBL document CHEMBL1255453, “Affinity of ceftaroline and other beta-lactams for penicillin-binding proteins from Staphylococcus aureus and Streptococcus pneumoniae” (Antimicrob Agents Chemother, 2010):
≈ marks a conversion by molar mass, not a printed value.

Columns and labels:
[1] = Binding affinity to against methicillin-, daptomycin-resistant, vancomycin-intermediate, beta-lactamase-positive Staphylococcus aureus 25 PBP3 by competitive binding assay
Outline: (§1)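 MRSA strain harvested in stationary phase (OD600 >2.00). Membranes prepared by enzymatic lysis, freeze-thaw, sonication and ultracentrifugation, then preincubated with clavulanic acid 1 mg/ml. β-Lactam competition 10 min at 37°C, then Bocillin FL 40 μg/ml, 15 min at 37°C. SDS-PAGE, 520 nm imaging; IC50 = 50% inhibition of Bocillin FL labeling; 3 membrane isolations.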

[2] = Binding affinity to methicillin-resistant, vancomycin-intermediate, beta-lactamase-positive Staphylococcus aureus 1287 PBP3 by competitive binding assay
Staphylococcus aureus [3] = assay: Antibacterial activity against methicillin-, vancomycin-susceptible Staphylococcus aureus ATCC 29213 by macrodilution method; assay type: functional
Outline: (§2)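 CLSI broth macrodilution MICs. The S. aureus set is 5 MRSA strains (hVISA, VISA, VRSA) plus 1 MSSA. The S. pneumoniae set is 7 clonally unrelated clinical isolates, categorised by penicillin G against 2006 CLSI M100-S17 criteria (resistant ≥2 μg/ml, susceptible ≤0.06 μg/ml).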

[4] = Binding affinity to methicillin-, linezolid-resistant, vancomycin-intermediate, beta-lactamase-positive Staphylococcus aureus 2149A PBP4 by competitive binding assay
[5] = Binding affinity to methicillin-resistant, heteroresistant vancomycin-intermediate, beta-lactamase-negative Staphylococcus aureus 873 PBP3 by competitive binding assay
Staphylococcus aureus [6] = assay: Antibacterial activity against methicillin-, linezolid-resistant, vancomycin-intermediate, beta-lactamase-positive Staphylococcus aureus 2149A by macrodilution method; assay type: functional; outline: as §2
Streptococcus pneumoniae [7] = assay: Antibacterial activity against penicillin-resistant Streptococcus pneumoniae 24 by macrodilution method; assay type: functional; outline: as §2
[8] = Binding affinity to methicillin-, linezolid-resistant, vancomycin-intermediate, beta-lactamase-positive Staphylococcus aureus 2149A PBP2 by competitive binding assay
Streptococcus pneumoniae [9] = assay: Antibacterial activity against penicillin-resistant Streptococcus pneumoniae 1564 by macrodilution method; assay type: functional; outline: as §2
Staphylococcus aureus [10] = assay: Antibacterial activity against methicillin-resistant, heteroresistant vancomycin-intermediate, beta-lactamase-negative Staphylococcus aureus 873 by macrodilution method; assay type: functional; outline: as §2
Streptococcus pneumoniae [11] = assay: Antibacterial activity against penicillin-resistant Streptococcus pneumoniae 2688 by macrodilution method; assay type: functional; outline: as §2
Streptococcus pneumoniae [12] = assay: Antibacterial activity against penicillin-resistant Streptococcus pneumoniae 3413 by macrodilution method; assay type: functional; outline: as §2
Streptococcus pneumoniae [13] = assay: Antibacterial activity against penicillin-resistant Streptococcus pneumoniae 2527 by macrodilution method; assay type: functional; outline: as §2
[14] = Binding affinity to methicillin-, vancomycin-susceptible Staphylococcus aureus ATCC 29213 PBP1 by competitive binding assay
Outline: (§3)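 MSSA grown in brain heart infusion broth and harvested at OD600 0.3–0.4. Lysed with lysozyme, lysostaphin, DNase I, freeze-thaw and sonication; membranes collected at 100,000 × g. Membranes (100 μg protein) incubated with β-lactam 10 min at 37°C, then Bocillin FL 40 μg/ml, 15 min at 37°C. SDS-PAGE, fluorescence at 520 nm. IC50 is 50% inhibition of Bocillin FL binding; 3 membrane isolations.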

[15] = Binding affinity to methicillin-resistant, vancomycin-intermediate, beta-lactamase-positive Staphylococcus aureus 1287 PBP4 by competitive binding assay
[16] = Binding affinity to methicillin-, vancomycin-susceptible Staphylococcus aureus ATCC 29213 PBP2 by competitive binding assay; outline: as §3
MecA [17] = biological target: T1, MecA (Staphylococcus aureus, UniProt Q7DHH4); assay: Binding affinity to against methicillin-, daptomycin-resistant, vancomycin-intermediate, beta-lactamase-positive Staphylococcus aureus 25 PBP2a by competitive binding assay; outline: as §1
T1 sequence (Q7DHH4 whole entry): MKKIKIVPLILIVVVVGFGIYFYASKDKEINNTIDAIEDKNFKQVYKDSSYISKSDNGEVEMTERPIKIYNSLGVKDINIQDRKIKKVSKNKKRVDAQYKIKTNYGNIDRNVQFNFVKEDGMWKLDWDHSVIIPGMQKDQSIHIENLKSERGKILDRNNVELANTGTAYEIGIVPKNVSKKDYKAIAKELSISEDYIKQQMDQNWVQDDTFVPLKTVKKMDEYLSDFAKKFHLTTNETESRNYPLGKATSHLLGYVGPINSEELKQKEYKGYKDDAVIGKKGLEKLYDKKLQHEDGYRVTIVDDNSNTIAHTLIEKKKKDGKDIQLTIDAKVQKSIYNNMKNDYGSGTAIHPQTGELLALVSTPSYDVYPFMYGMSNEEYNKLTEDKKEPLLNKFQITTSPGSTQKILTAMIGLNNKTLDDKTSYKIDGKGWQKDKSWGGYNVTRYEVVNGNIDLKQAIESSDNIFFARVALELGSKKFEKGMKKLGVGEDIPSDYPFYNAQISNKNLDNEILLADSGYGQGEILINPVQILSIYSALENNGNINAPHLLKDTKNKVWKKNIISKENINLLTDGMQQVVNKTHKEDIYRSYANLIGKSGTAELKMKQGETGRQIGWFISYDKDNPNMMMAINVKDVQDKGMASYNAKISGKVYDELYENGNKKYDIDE

[18] = Binding affinity to methicillin-resistant, heteroresistant vancomycin-intermediate, beta-lactamase-negative Staphylococcus aureus 873 PBP1 by competitive binding assay
MecA [19] = biological target: T1, MecA; assay: Binding affinity to methicillin-resistant, heteroresistant vancomycin-intermediate, beta-lactamase-negative Staphylococcus aureus 873 PBP2a by competitive binding assay
Outline: (§4)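 MRSA grown in brain heart infusion and harvested in exponential phase (OD600 0.3–0.4). Membranes prepared by lysozyme/lysostaphin/DNase, freeze-thaw and sonication, then ultracentrifugation. Membranes preincubated with clavulanic acid 1 mg/ml to saturate PBPs other than PBP2a. Then β-lactam 10 min at 37°C and Bocillin FL 40 μg/ml, 15 min at 37°C. SDS-PAGE fluorescence; IC50 = 50% inhibition of Bocillin FL binding; 3 isolations.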

[20] = Binding affinity to methicillin-, vancomycin-resistant, beta-lactamase-positive Staphylococcus aureus 510 PBP1 by competitive binding assay
[21] = Binding affinity to methicillin-, vancomycin-resistant, beta-lactamase-positive Staphylococcus aureus 510 PBP4 by competitive binding assay
[22] = Binding affinity to against methicillin-, daptomycin-resistant, vancomycin-intermediate, beta-lactamase-positive Staphylococcus aureus 25 PBP2 by competitive binding assay; outline: as §1
MecA [23] = biological target: T1, MecA; assay: Binding affinity to methicillin-resistant, vancomycin-intermediate, beta-lactamase-positive Staphylococcus aureus 1287 PBP2a by competitive binding assay; outline: as §4
[24] = Binding affinity to methicillin-, vancomycin-susceptible Staphylococcus aureus ATCC 29213 PBP3 by competitive binding assay; outline: as §3
[25] = Binding affinity to methicillin-, vancomycin-resistant, beta-lactamase-positive Staphylococcus aureus 510 PBP3 by competitive binding assay
Staphylococcus aureus [26] = assay: Antibacterial activity against methicillin-, vancomycin-resistant, beta-lactamase-positive Staphylococcus aureus 510 by macrodilution method; assay type: functional; outline: as §2
Staphylococcus aureus [27] = assay: Antibacterial activity against methicillin-resistant, vancomycin-intermediate, beta-lactamase-positive Staphylococcus aureus 1287 by macrodilution method; assay type: functional; outline: as §2

| SMILES | IC50 [1] [µg/mL] | IC50 [2] [µg/mL] | MIC (Staphylococcus aureus [3]) [µg/mL] | IC50 [4] [µg/mL] | IC50 [5] [µg/mL] | MIC (Staphylococcus aureus [6]) [µg/mL] | MIC (Streptococcus pneumoniae [7]) [µg/mL] | IC50 [8] [µg/mL] | MIC (Streptococcus pneumoniae [9]) [µg/mL] | MIC (Staphylococcus aureus [10]) [µg/mL] | MIC (Streptococcus pneumoniae [11]) [µg/mL] | MIC (Streptococcus pneumoniae [12]) [µg/mL] | MIC (Streptococcus pneumoniae [13]) [µg/mL] | IC50 [14] [µg/mL] | IC50 [15] [µg/mL] | IC50 [16] [µg/mL] | IC50 (MecA [17]) [µM] | IC50 [18] [µg/mL] | IC50 (MecA [19]) [µM] | IC50 [20] [µg/mL] | also measured |
| --- | --- | --- | --- | --- | --- | --- | --- | --- | --- | --- | --- | --- | --- | --- | --- | --- | --- | --- | --- | --- | --- |
| CO/N=C(\C(=O)N[C@@H]1C(=O)N2C(C(=O)O)=C(COC(C)=O)CS[C@H]12)c1csc(N)n1 [CEFOTAXIME] | 1 (≈ 2.2 µM) | 1 (≈ 2.2 µM) | 2 (≈ 4.39 µM) | > 128 | 0.25 (≈ 0.549 µM) | 32 (≈ 70.3 µM) | 1 (≈ 2.2 µM) | 1 (≈ 2.2 µM) | 32 (≈ 70.3 µM) | > 64 | 16 (≈ 35.1 µM) | 2 (≈ 4.39 µM) | 0.015 (≈ 0.0329 µM) | 0.25 (≈ 0.549 µM) | > 128 | 0.25 (≈ 0.549 µM) | 1.1 | 2 (≈ 4.39 µM) | > 281 | 0.5 (≈ 1.1 µM) | IC50 [21]: > 128 µg/mL; IC50 [22]: 2 µg/mL (≈ 4.39 µM); IC50 (MecA [23]): 4.39 µM; IC50 [24]: 1 µg/mL (≈ 2.2 µM); IC50 [25]: 0.25 µg/mL (≈ 0.549 µM); MIC (Staphylococcus aureus [26]): > 64 µg/mL; MIC (Staphylococcus aureus [27]): 4 µg/mL (≈ 8.78 µM) |
| CO/N=C(\C(=O)N[C@@H]1C(=O)N2C(C(=O)O)=C(CSc3nc(=O)c(O)nn3C)CS[C@H]12)c1csc(N)n1 [CEFTRIAXONE] | 1 (≈ 1.8 µM) | 1 (≈ 1.8 µM) | 2 (≈ 3.61 µM) | > 128 | 0.25 (≈ 0.451 µM) | 64 (≈ 115 µM) | 2 (≈ 3.61 µM) | 1 (≈ 1.8 µM) | 32 (≈ 57.7 µM) | > 64 | 8 (≈ 14.4 µM) | 2 (≈ 3.61 µM) | 0.03 (≈ 0.0541 µM) | 0.25 (≈ 0.451 µM) | > 128 | 0.25 (≈ 0.451 µM) | 0.451 | 2 (≈ 3.61 µM) | > 231 | 0.5 (≈ 0.902 µM) | IC50 [21]: > 128 µg/mL; IC50 [22]: 2 µg/mL (≈ 3.61 µM); IC50 (MecA [23]): 3.61 µM; IC50 [24]: 1 µg/mL (≈ 1.8 µM); IC50 [25]: 0.25 µg/mL (≈ 0.451 µM); MIC (Staphylococcus aureus [26]): > 64 µg/mL; MIC (Staphylococcus aureus [27]): 8 µg/mL (≈ 14.4 µM) |
| CC1(C)S[C@@H]2[C@H](NC(=O)Cc3ccccc3)C(=O)N2[C@H]1C(=O)O [PENICILLIN G] | 0.5 (≈ 1.5 µM) | 0.25 (≈ 0.748 µM) | 1 (≈ 2.99 µM) | > 128 | 0.03 (≈ 0.0897 µM) | 64 (≈ 191 µM) | 4 (≈ 12 µM) | > 128 | 16 (≈ 47.8 µM) | 8 (≈ 23.9 µM) | 8 (≈ 23.9 µM) | 4 (≈ 12 µM) | 2 (≈ 5.98 µM) | 4 (≈ 12 µM) | 4 (≈ 12 µM) | 8 (≈ 23.9 µM) | 12 | 0.5 (≈ 1.5 µM) | 191 | 128 (≈ 383 µM) | IC50 [21]: 64 µg/mL (≈ 191 µM); IC50 [22]: 1 µg/mL (≈ 2.99 µM); IC50 (MecA [23]): 12 µM; IC50 [24]: 1 µg/mL (≈ 2.99 µM); IC50 [25]: 4 µg/mL (≈ 12 µM); MIC (Staphylococcus aureus [26]): 32 µg/mL (≈ 95.7 µM); MIC (Staphylococcus aureus [27]): 32 µg/mL (≈ 95.7 µM) |
